Molecules are shown by their SMILES. The source made the active and inactive calls. No cut-off for these calls is given here.

Assay type in all cases: cell-based
In assay [1] the target is T1, Antigen-presenting glycoprotein CD1d (Homo sapiens) (UniProt P15813).
T1 sequence (whole entry): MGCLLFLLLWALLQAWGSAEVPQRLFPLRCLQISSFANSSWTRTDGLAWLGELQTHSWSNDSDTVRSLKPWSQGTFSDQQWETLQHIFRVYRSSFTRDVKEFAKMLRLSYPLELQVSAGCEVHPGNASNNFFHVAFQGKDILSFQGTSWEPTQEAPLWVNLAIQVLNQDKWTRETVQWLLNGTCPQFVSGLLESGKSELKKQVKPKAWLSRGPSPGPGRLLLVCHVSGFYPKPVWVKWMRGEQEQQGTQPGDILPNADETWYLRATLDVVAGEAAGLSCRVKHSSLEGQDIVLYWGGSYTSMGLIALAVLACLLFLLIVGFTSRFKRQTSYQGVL
In words: Binding affinity to C1R-hCD1d expressed in human B cells assessed as increase in Th1 cytokine release in mouse iNKT cells upto 100 ng/ml after 36 hrs by ELISA. A general note: An ELISA detects its analyte on a solid surface through an enzyme-linked reagent.

Assay [2] concerns the target T1, Antigen-presenting glycoprotein CD1d (Homo sapiens). Kind of assay: Binding affinity to C1R-hCD1d expressed in human B cells assessed as increase in Th2 cytokine release in mouse iNKT cells upto 100 ng/ml after 36 hrs by ELISA.
Assay [3] has the same target. In words: Binding affinity to C1R-hCD1d expressed in human B cells assessed as activation of IFN-gamma release in human iNKT cells upto 100 ng/ml after 36 hrs by ELISA. The method in brief: (§1)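 C1R cells expressing human CD1d were pulsed with lipid at a range of concentrations. 5 × 10⁴ pulsed targets were co-cultured with 2 × 10⁴ human iNKT line cells at 37 °C for 36 h. IFN-γ and IL-4 in the harvested supernatants were quantified by ELISA, and IFN-γ/IL-4 and IL-4/IFN-γ ratios were derived from these values.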

Assay [4] has the same target. In words: Binding affinity to C1R-hCD1d expressed in human B cells assessed as activation of IL-4 release in human iNKT cells upto 100 ng/ml after 36 hrs by ELISA. The gist of the method: as §1
Assay [5] shares this target. Kind of assay: Binding affinity to C1R-hCD1d expressed in human B cells assessed as change in IFN-gamma/IL4 ratio in human iNKT cells upto 100 ng/ml after 36 hrs by ELISA. The gist of the method: as §1
Assay [6] has the same target. Kind of assay: Binding affinity to C1R-hCD1d expressed in human B cells assessed as increase in IFN-gamma/IL4 ratio in mouse iNKT cells upto 100 ng/ml after 36 hrs by ELISA.

`CCCCCCCCCCCCCCCCCCCCCCCCCC(=O)N[C@@H](CO[C@H]1O[C@H](CO)[C@H](O)[C@H](O)[C@H]1O)[C@H](O)[C@H](O)CCCCCCCCCCC`: the outcome in assay [1], in assay [2], in assay [3], in assay [4] and in assay [6] was Active. Also, in assay [5], the result was inactive.

In the case of `CCCCC/C=C\C/C=C\CCCCCCCCCC(=O)N[C@@H](CO[C@H]1O[C@H](CO)[C@H](O)[C@H](O)[C@H]1O)[C@H](O)[C@H](O)CCCCCCCCCCCCCC`, the result in assay [1], in assay [2] and in assay [6] was Active. Also, the outcome in assay [5] was inactive.

With `CCCCCCCCCCCCCCCCCCCCCCCCCC(=O)N[C@@H](CO[C@H]1O[C@H](CO)[C@H](O)[C@H](O)[C@H]1O)[C@H](O)[C@H](O)CCCCC`, the outcome in assay [1], in assay [2], in assay [3], in assay [4] and in assay [6] was Active. In addition, the result in assay [5] was inactive.

Consider `CCCCCCCCCCCCCCCCCCCCCCCCCC(=O)N[C@@H](CO[C@H]1O[C@H](CO)[C@H](O)[C@H](O)[C@H]1O)[C@H](O)[C@H](O)CCCCCCCC`, for which the outcome in assay [1], in assay [2], in assay [3], in assay [4] and in assay [6] was Active. Also, the result in assay [5] was inactive.

`CCCCCCCCCCCCCCCCCCCCCCCCCC(=O)N[C@@H](CO[C@H]1O[C@H](CO)[C@H](O)[C@H](O)[C@H]1O)[C@H](O)[C@H](O)CCCCCCCCCCCCCC`: the result in assay [1], in assay [3], in assay [4] and in assay [6] was Active. Also, in assay [5], the outcome was inactive.

For the origin of these results see ChEMBL document CHEMBL1641364, “Synthesis of truncated analogues of the iNKT cell agonist, α-galactosyl ceramide (KRN7000), and their biological evaluation” (Bioorg Med Chem, 2011).
